Source: ChEMBL document CHEMBL4706597, “Structure-guided optimization and mechanistic study of a class of quinazolinone-threonine hybrids as antibacterial ThrRS inhibitors” (Eur J Med Chem, 2020)
Values after ≈ are worked out from the molar mass of the structure shown. Active and inactive are the calls of the source. No cut-off for these calls is given here.

Key:
Escherichia coli = experiment: Antibacterial activity against Escherichia coli ATCC 25922 assessed as reduction in bacterial growth incubated for 18 hrs by CLSI based broth microdilution assay; format: functional
In short: (§1)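 Broth microdilution per CLSI; compounds in 2-fold dilutions starting from 256 μg/mL. Defined medium: M9 with 0.4% glucose plus 100 μM of all canonical amino acids. MIC read as growth end point.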

Salmonella enterica [1] = experiment: Antibacterial activity against Salmonella enterica 87 assessed as reduction in bacterial growth incubated for 18 hrs by CLSI based broth microdilution assay; format: functional; in short: as §1
Pseudomonas aeruginosa = experiment: Antibacterial activity against Pseudomonas aeruginosa ATCC 27853 assessed as reduction in bacterial growth incubated for 18 hrs by CLSI based broth microdilution assay; format: functional; in short: as §1
Salmonella enterica [2] = experiment: Binding affinity to Salmonella enterica Threonyl-tRNA synthetase assessed as change in melting temperature at 0.5 mM incubated for 10 mins by SYPRO orange dye-based thermal shift assay
In short: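 SeThrRS 8 μM in 100 mM HEPES pH 7.5, 150 mM NaCl, 4× SYPRO orange, with 0.5 mM compound or 0.5% DMSO blank; 25 °C for 10 min, then ramped 25 to 95 °C at 1 °C/min, fluorescence read every 30 s. Tm fitted from melt curve; ΔTm = with minus without compound; mean of three independent experiments.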

Salmonella enterica [3] = experiment: Inhibition of Salmonella enterica Threonyl-tRNA synthetase assessed as reduction in aminoacylation activity at 100 uM using L-threonine as substrate incubated for 3 hrs by Kinase-glo luminescence assay relative to control
In short: (§2)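 3 h at room temperature, stopped with Kinase-Glo, luminescence read. Inhibition % = (RLU compound − RLU blank)/(RLU no-enzyme − RLU blank) × 100, at 100 μM compound. IC50 run for compounds above 50% inhibition at 100 μM, fitted as 100/(1+([I]/IC50)^B). Mean of three independent assays.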

[4] = Inhibition of Salmonella enterica Threonyl-tRNA synthetase assessed as reduction in aminoacylation activity using L-threonine as substrate incubated for 3 hrs by Kinase-glo luminescence assay; in short: as §2
Enterococcus faecalis = experiment: Antibacterial activity against Enterococcus faecalis ATCC 29212 assessed as reduction in bacterial growth incubated for 18 hrs by CLSI based broth microdilution assay; format: functional; in short: as §1
Staphylococcus aureus [5] = experiment: Antibacterial activity against methicillin-resistant Staphylococcus aureus R3708 assessed as reduction in bacterial growth incubated for 18 hrs by CLSI based broth microdilution assay; format: functional
In short: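 Broth microdilution under CLSI conditions, with 2-fold compound dilutions starting at 256 μg/mL. Medium was M9 with 0.4% glucose, supplemented with 100 μM of all canonical amino acids.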

Salmonella enterica [6] = experiment: Potency index, ratio of IC50 of parent compound to IC50 of compound for inhibition of Salmonella enterica Threonyl-tRNA synthetase assessed as reduction in aminoacylation activity using L-threonine as substrate incubated for 3 hrs by Kinase-glo luminescence assay
Salmonella enterica [7] = experiment: Inhibition of Salmonella enterica Threonyl-tRNA synthetase assessed as reduction in aminoacylation activity at 10 uM using increasing concentration of ATP as substrate incubated for 3 hrs by Kinase-glo luminescence assay
In short: (§3)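 Aminoacylation by SeThrRS followed as ATP consumption (Kinase-Glo luminescence) after 3 h at room temperature. Inhibitor held at 10 μM while one substrate (L-Thr, tRNA^Thr or ATP, per line) was raised stepwise to test competition. Other components as in the standard assay.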

Staphylococcus aureus [8] = experiment: Antibacterial activity against Staphylococcus aureus ATCC 29213 assessed as reduction in bacterial growth incubated for 18 hrs by CLSI based broth microdilution assay; format: functional; in short: as §1
Salmonella enterica [9] = experiment: Inhibition of Salmonella enterica Threonyl-tRNA synthetase assessed as reduction in aminoacylation activity at 10 uM using increasing concentration of t-RNAthr as substrate incubated for 3 hrs by Kinase-glo luminescence assay; in short: as §3
Salmonella enterica [10] = experiment: Inhibition of Salmonella enterica Threonyl-tRNA synthetase assessed as reduction in aminoacylation activity at 10 uM using increasing concentration of L-threonine as substrate incubated for 3 hrs by Kinase-glo luminescence assay; in short: as §3
[11] = Binding affinity to Salmonella enterica Threonyl-tRNA synthetase at 200 uM by isothermal titration calorimetry
In short: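 ITC: 20 μM SeThrRS in cell, 200 μM ligand in syringe, both in 20 mM HEPES pH 7.5, 150 mM NaCl. First injection 5 μL, then 24 × 10 μL at 180 s spacing. Ligand-into-buffer isotherm subtracted as baseline; one-site model fit gives Kd, ΔH, ΔS, N.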

CC1(C)S[C@@H]2[C@H](NC(=O)[C@H](N)c3ccccc3)C(=O)N2[C@H]1C(=O)O [AMPICILLIN]
MIC (Escherichia coli): 1 µg/mL (≈ 2.86 µM) | MIC (Salmonella enterica [1]): 1 µg/mL (≈ 2.86 µM) | MIC (Pseudomonas aeruginosa): 0.5 µg/mL (≈ 1.43 µM)

CC(C)(O)[C@H](N)C(=O)NC/C=C/Cn1cnc2cc(Cl)c(Cl)cc2c1=O
ΔTm (Salmonella enterica [2]): 0.9 °C | inhibition (Salmonella enterica [3]): 0%

CN[C@H](C(=O)NC/C=C/Cn1cnc2cc(Cl)c(Cl)cc2c1=O)[C@@H](C)O
MIC (Escherichia coli): 16 µg/mL (≈ 40.1 µM) | IC50 [4]: 500 nM | ΔTm (Salmonella enterica [2]): 28.4 °C | MIC (Enterococcus faecalis): 32 µg/mL (≈ 80.1 µM) | MIC (Staphylococcus aureus [5]): 32 µg/mL (≈ 80.1 µM) | Ratio IC50 (Salmonella enterica [6]): 3 | inhibition (Salmonella enterica [7]): Active | MIC (Staphylococcus aureus [8]): 32 µg/mL (≈ 80.1 µM) | MIC (Salmonella enterica [1]): 16 µg/mL (≈ 40.1 µM) | inhibition (Salmonella enterica [3]): 100% | inhibition (Salmonella enterica [9]): Active | MIC (Pseudomonas aeruginosa): 32 µg/mL (≈ 80.1 µM) | inhibition (Salmonella enterica [10]): Active | Kd [11]: 400 nM

N[C@@H](CO)C(=O)NC/C=C/Cn1cnc2cc(Cl)c(Cl)cc2c1=O
ΔTm (Salmonella enterica [2]): 0.6 °C | inhibition (Salmonella enterica [3]): 2%

C[C@H](O)[C@@H](N)C(=O)NC/C=C/Cn1cnc2cc(Cl)c(Cl)cc2c1=O
ΔTm (Salmonella enterica [2]): 0.6 °C | inhibition (Salmonella enterica [3]): 6%

CCN[C@H](C(=O)NC/C=C/Cn1cnc2cc(Cl)c(Cl)cc2c1=O)[C@@H](C)O
MIC (Escherichia coli): 16 µg/mL (≈ 38.7 µM) | IC50 [4]: 960 nM | ΔTm (Salmonella enterica [2]): 22.5 °C | MIC (Enterococcus faecalis): 32 µg/mL (≈ 77.4 µM) | MIC (Staphylococcus aureus [5]): 32 µg/mL (≈ 77.4 µM) | MIC (Staphylococcus aureus [8]): 64 µg/mL (≈ 155 µM) | MIC (Salmonella enterica [1]): 32 µg/mL (≈ 77.4 µM) | inhibition (Salmonella enterica [3]): 100% | MIC (Pseudomonas aeruginosa): 32 µg/mL (≈ 77.4 µM)

CC(C)N[C@H](C(=O)NC/C=C/Cn1cnc2cc(Cl)c(Cl)cc2c1=O)[C@@H](C)O
IC50 [4]: 49300 nM | ΔTm (Salmonella enterica [2]): 14.1 °C | inhibition (Salmonella enterica [3]): 63%

C[C@@H](O)[C@H](NCCF)C(=O)NC/C=C/Cn1cnc2cc(Cl)c(Cl)cc2c1=O
MIC (Escherichia coli): 32 µg/mL (≈ 74.2 µM) | IC50 [4]: 2500 nM | ΔTm (Salmonella enterica [2]): 19.1 °C | MIC (Enterococcus faecalis): 32 µg/mL (≈ 74.2 µM) | MIC (Staphylococcus aureus [5]): 64 µg/mL (≈ 148 µM) | MIC (Staphylococcus aureus [8]): 32 µg/mL (≈ 74.2 µM) | MIC (Salmonella enterica [1]): 32 µg/mL (≈ 74.2 µM) | inhibition (Salmonella enterica [3]): 99% | MIC (Pseudomonas aeruginosa): 64 µg/mL (≈ 148 µM)

O=C1CC[C@H](C(=O)NC/C=C/Cn2cnc3cc(Cl)c(Cl)cc3c2=O)N1
ΔTm (Salmonella enterica [2]): -0.2 °C | inhibition (Salmonella enterica [3]): 0%

CN[C@H](CC(C)C)C(=O)N[C@H]1C(=O)N[C@@H](CC(N)=O)C(=O)N[C@H]2C(=O)N[C@H]3C(=O)N[C@H](C(=O)N[C@H](C(=O)O)c4cc(O)cc(O)c4-c4cc3ccc4O)[C@H](O)c3ccc(c(Cl)c3)Oc3cc2cc(c3O[C@@H]2O[C@H](CO)[C@@H](O)[C@H](O)[C@H]2O[C@H]2C[C@](C)(N)[C@H](O)[C@H](C)O2)Oc2ccc(cc2Cl)[C@H]1O [VANCOMYCIN]
MIC (Enterococcus faecalis): 2 µg/mL (≈ 1.38 µM)

C[C@@H](O)[C@H](N)C(=O)NS(=O)(=O)c1cccc(-c2ccc3[nH]ncc3c2)c1
MIC (Escherichia coli): > 256 µg/mL | MIC (Enterococcus faecalis): > 256 µg/mL | MIC (Staphylococcus aureus [5]): > 256 µg/mL | MIC (Staphylococcus aureus [8]): > 256 µg/mL | MIC (Salmonella enterica [1]): > 256 µg/mL | MIC (Pseudomonas aeruginosa): > 256 µg/mL

C[C@@H](O)[C@H](NCC#N)C(=O)NC/C=C/Cn1cnc2cc(Cl)c(Cl)cc2c1=O
IC50 [4]: 9600 nM | ΔTm (Salmonella enterica [2]): 18.8 °C | inhibition (Salmonella enterica [3]): 93%

O=C1CC[C@@H](C(=O)NC/C=C/Cn2cnc3cc(Cl)c(Cl)cc3c2=O)N1
ΔTm (Salmonella enterica [2]): -0.4 °C | inhibition (Salmonella enterica [3]): 5%

CCO[C@H](C)[C@H](N)C(=O)NC/C=C/Cn1cnc2cc(Cl)c(Cl)cc2c1=O
ΔTm (Salmonella enterica [2]): 0.2 °C | inhibition (Salmonella enterica [3]): 4%

O=C(CC1NCCCC1O)Cn1cnc2cc(Br)c(Cl)cc2c1=O (stereo unspecified) [HALOFUGINONE]
MIC (Escherichia coli): 128 µg/mL (≈ 309 µM) | ΔTm (Salmonella enterica [2]): -1.5 °C | MIC (Enterococcus faecalis): 128 µg/mL (≈ 309 µM) | MIC (Staphylococcus aureus [5]): 64 µg/mL (≈ 154 µM) | MIC (Staphylococcus aureus [8]): 64 µg/mL (≈ 154 µM) | MIC (Salmonella enterica [1]): 64 µg/mL (≈ 154 µM) | inhibition (Salmonella enterica [3]): 4% | MIC (Pseudomonas aeruginosa): 64 µg/mL (≈ 154 µM)

C=CCN[C@H](C(=O)NC/C=C/Cn1cnc2cc(Cl)c(Cl)cc2c1=O)[C@@H](C)O
IC50 [4]: 1200 nM | ΔTm (Salmonella enterica [2]): 22.1 °C | inhibition (Salmonella enterica [3]): 100%
